Tests used:
Assay type in all cases: functional
U-251 [1] = assay: Growth inhibition of human U-251 cells incubated for 48 hrs by sulforhodamine B assay
Method in brief: (§1)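 NCI DTP 60-line human tumour panel. Dose-response curves were run only for ligands active in the initial 10 µM screen. GI50 (concentration giving 50% of maximal inhibition of proliferation) and TGI (concentration giving total growth inhibition) were derived from these curves.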

A549 [2] = assay: Growth inhibition of human A549/ATCC cells assessed as cell growth at 100 uM incubated for 48 hrs by sulforhodamine B assay relative to control; conditions: read-out: Activity
Method in brief: (§2)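 NCI Developmental Therapeutics Program NCI60 panel. Compounds that were active in the 10 µM one-dose screen went on to dose–response testing. Growth at each concentration is expressed relative to untreated control (100%). GI50 (concentration giving 50% of maximal inhibition of proliferation) and TGI (concentration giving total growth inhibition) were derived from the curves.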

SR [3] = assay: Growth inhibition of human SR cells incubated for 48 hrs by sulforhodamine B assay; method in brief: as §1
MOLT-4 = assay: Growth inhibition of human MOLT-4 cells assessed as cell growth at 0.01 uM incubated for 48 hrs by sulforhodamine B assay relative to control; conditions: read-out: Activity
TK-10 = assay: Growth inhibition of human TK-10 cells assessed as cell growth at 0.01 uM incubated for 48 hrs by sulforhodamine B assay relative to control; conditions: read-out: Activity
HCT-15 [4] = assay: Growth inhibition of human HCT-15 cells incubated for 48 hrs by sulforhodamine B assay
Method in brief: (§3)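 NCI60 panel at the NCI Developmental Therapeutics Program. Only compounds active in the 10 µM screen went to dose-response testing. GI50, the concentration giving 50% of maximal inhibition of proliferation, and TGI, the concentration giving total growth inhibition, were derived from the dose-response curves.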

OVCAR-4 = assay: Growth inhibition of human OVCAR-4 cells assessed as cell growth at 1 uM incubated for 48 hrs by sulforhodamine B assay relative to control; conditions: read-out: Activity
COLO 205 = assay: Growth inhibition of human COLO 205 cells assessed as cell growth at 0.01 uM incubated for 48 hrs by sulforhodamine B assay relative to control; conditions: read-out: Activity; method in brief: as §2
HCT-116 [5] = assay: Growth inhibition of human HCT-116 cells assessed as cell growth at 0.1 uM incubated for 48 hrs by sulforhodamine B assay relative to control; conditions: read-out: Activity
M14 [6] = assay: Growth inhibition of human M14 cells assessed as cell growth at 100 uM incubated for 48 hrs by sulforhodamine B assay relative to control; conditions: read-out: Activity
NCI/ADR-RES [7] = assay: Growth inhibition of human NCI/ADR-RES cells assessed as cell growth at 0.1 uM incubated for 48 hrs by sulforhodamine B assay relative to control; conditions: read-out: Activity
NCI/ADR-RES [8] = assay: Growth inhibition of human NCI/ADR-RES cells assessed as cell growth at 0.01 uM incubated for 48 hrs by sulforhodamine B assay relative to control; conditions: read-out: Activity
HCT-116 [9] = assay: Growth inhibition of human HCT-116 cells assessed as cell growth at 0.01 uM incubated for 48 hrs by sulforhodamine B assay relative to control; conditions: read-out: Activity
HCT-15 [10] = assay: Growth inhibition of human HCT-15 cells assessed as cell growth at 0.1 uM incubated for 48 hrs by sulforhodamine B assay relative to control; conditions: read-out: Activity
U-251 [11] = assay: Growth inhibition of human U-251 cells assessed as cell growth at 0.1 uM incubated for 48 hrs by sulforhodamine B assay relative to control; conditions: read-out: Activity
NCI-H522 [12] = assay: Growth inhibition of human NCI-H522 cells assessed as cell growth at 0.1 uM incubated for 48 hrs by sulforhodamine B assay relative to control; conditions: read-out: Activity
K562 = assay: Growth inhibition of human K562 cells assessed as cell growth at 1 uM incubated for 48 hrs by sulforhodamine B assay relative to control; conditions: read-out: Activity
SN12C = assay: Growth inhibition of human SN12C cells assessed as cell growth at 100 uM incubated for 48 hrs by sulforhodamine B assay relative to control; conditions: read-out: Activity
M14 [13] = assay: Growth inhibition of human M14 cells incubated for 48 hrs by sulforhodamine B assay; method in brief: as §3
SK-MEL-5 [14] = assay: Growth inhibition of human SK-MEL-5 cells assessed as cell growth at 1 uM incubated for 48 hrs by sulforhodamine B assay relative to control; conditions: read-out: Activity
A549 [15] = assay: Growth inhibition of human A549/ATCC cells assessed as cell growth at 0.1 uM incubated for 48 hrs by sulforhodamine B assay relative to control; conditions: read-out: Activity; method in brief: as §2
CAKI-1 = assay: Growth inhibition of human CAKI-1 cells incubated for 48 hrs by sulforhodamine B assay; method in brief: as §2
RXF 393 = assay: Growth inhibition of human RXF 393 cells assessed as cell growth at 1 uM incubated for 48 hrs by sulforhodamine B assay relative to control; conditions: read-out: Activity
OVCAR-3 = assay: Growth inhibition of human OVCAR-3 cells assessed as cell growth at 0.1 uM incubated for 48 hrs by sulforhodamine B assay relative to control; conditions: read-out: Activity
PC-3 = assay: Growth inhibition of human PC-3 cells incubated for 48 hrs by sulforhodamine B assay; method in brief: as §1
RPMI-8226 [16] = assay: Growth inhibition of human RPMI-8226 cells assessed as cell growth at 100 uM incubated for 48 hrs by sulforhodamine B assay relative to control; conditions: read-out: Activity
SF-295 [17] = assay: Growth inhibition of human SF-295 cells assessed as cell growth at 0.1 uM incubated for 48 hrs by sulforhodamine B assay relative to control; conditions: read-out: Activity
SF-295 [18] = assay: Growth inhibition of human SF-295 cells assessed as cell growth at 1 uM incubated for 48 hrs by sulforhodamine B assay relative to control; conditions: read-out: Activity
MCF7 = assay: Growth inhibition of human MCF7 cells assessed as cell growth at 0.01 uM incubated for 48 hrs by sulforhodamine B assay relative to control; conditions: read-out: Activity
SR [19] = assay: Growth inhibition of human SR cells assessed as cell growth at 100 uM incubated for 48 hrs by sulforhodamine B assay relative to control; conditions: read-out: Activity
SK-MEL-5 [20] = assay: Growth inhibition of human SK-MEL-5 cells assessed as cell growth at 100 uM incubated for 48 hrs by sulforhodamine B assay relative to control; conditions: read-out: Activity
RPMI-8226 [21] = assay: Growth inhibition of human RPMI-8226 cells assessed as cell growth at 0.1 uM incubated for 48 hrs by sulforhodamine B assay relative to control; conditions: read-out: Activity
SNB-19 = assay: Growth inhibition of human SNB-19 cells incubated for 48 hrs by sulforhodamine B assay; method in brief: as §1
NCI-H460 = assay: Growth inhibition of human NCI-H460 cells assessed as cell growth at 100 uM incubated for 48 hrs by sulforhodamine B assay relative to control; conditions: read-out: Activity
NCI-H522 [22] = assay: Growth inhibition of human NCI-H522 cells assessed as cell growth at 0.01 uM incubated for 48 hrs by sulforhodamine B assay relative to control; conditions: read-out: Activity
[23] = read-out: LC50 (the source's name)

## COc1cccc(NC(=O)c2sc3nc4c(cc3c2N)CN(Cc2ccccc2)CC4)c1
U-251 [1]
  GI50: 2.74 µM
  LC50 (concentration killing 50% of cells): 88.7 µM
  TGI: 19.2 µM
A549 [2]
  growth at 100 µM: -8%
SR [3]
  GI50: 0.453 µM
  LC50: > 100 µM
  TGI: 47.7 µM
MOLT-4
  growth at 0.01 µM: 102%
TK-10
  growth at 0.01 µM: 104%
HCT-15 [4]
  GI50: 0.93 µM
  LC50: > 100 µM
  TGI: > 100 µM
OVCAR-4
  growth at 1 µM: 78%
COLO 205
  growth at 0.01 µM: 92%
HCT-116 [5]
  growth at 0.1 µM: 96%
M14 [6]
  growth at 100 µM: -4%
NCI/ADR-RES [7]
  growth at 0.1 µM: 97%
NCI/ADR-RES [8]
  growth at 0.01 µM: 102%
HCT-116 [9]
  growth at 0.01 µM: 91%
HCT-15 [10]
  growth at 0.1 µM: 95%
U-251 [11]
  growth at 0.1 µM: 98%
NCI-H522 [12]
  growth at 0.1 µM: 95%
K562
  growth at 1 µM: 31%
SN12C
  growth at 100 µM: 16%
M14 [13]
  GI50: 12.7 µM
  LC50 (concentration killing 50% of cells): > 100 µM
  TGI: 86.8 µM
SK-MEL-5 [14]
  growth at 1 µM: 58%
A549 [15]
  growth at 0.1 µM: 93%
CAKI-1
  GI50: 11.7 µM
  TGI: > 100 µM
CAKI-1; [23]
  CC50: > 100 µM
RXF 393
  growth at 1 µM: 84%
OVCAR-3
  growth at 0.1 µM: 103%
PC-3
  GI50: 11.6 µM
  TGI: 91.1 µM
PC-3; [23]
  CC50: > 100 µM
RPMI-8226 [16]
  growth at 100 µM: 27%
SF-295 [17]
  growth at 0.1 µM: 90%
SF-295 [18]
  growth at 1 µM: 77%
MCF7
  growth at 0.01 µM: 88%
SR [19]
  growth at 100 µM: -19%
SK-MEL-5 [20]
  growth at 100 µM: -34%
RPMI-8226 [21]
  growth at 0.1 µM: 101%
SNB-19
  GI50: 4.75 µM
  LC50: > 100 µM
  TGI: > 100 µM
NCI-H460
  growth at 100 µM: -25%
NCI-H522 [22]
  growth at 0.01 µM: 95%

Source: ChEMBL document CHEMBL4715736, “Identification of anticancer agents based on the thieno[2,3-b]pyridine and 1H-pyrazole molecular scaffolds” (2016)
